Measured values published in paper PMC3213326 (Molecular cancer therapeutics, 2011).

What was measured:
KLF5 [1] = experiment: Western blot of endogenous KLF5 levels in IEC-6 cells; format: cell-based, rat; conditions: wide range of concentrations
[2] = test system: KM12 colon cancer cell line; experiment: NCI-60 panel screen, KM12; format: cell-based, human; conditions: 10 µM, cell line highly expressing KLF5
EGR1 = experiment: Western blot of EGR1 in DLD-1 cells; format: cell-based, human; conditions: DLD-1, 10 µM, 24 h
In short: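 DLD-1 cells were seeded at 2 × 10⁵ per well in 1 ml medium. At 24 h after seeding they were given test compound in DMSO or DMSO alone for 24 h. Lysates were made in Laemmli buffer, separated by polyacrylamide gel electrophoresis and transferred to nitrocellulose. Membranes were probed with rabbit anti-EGR1, and scanned films were quantified by densitometry.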

leukemia cell lines = experiment: NCI-60 panel screen, leukemia lines; format: cell-based, human; conditions: 10 µM
DLD-1 cells = experiment: Cell viability assay; format: cell-based, human; conditions: 48 h; for effect on proliferation of DLD-1 cells: various concentrations
In short: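 DLD-1 cells were plated at 10⁴ per well in 96-well plates. They were dosed at once with increasing concentrations of test compound in DMSO (final 0.4%) or with DMSO alone. After 48 h, viability was read by Cell-Titer Glo luminescence. The DMSO control was set to 100%. Runs were done in triplicate, and IC50 came from a nonlinear sigmoidal dose-response fit.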

[3] = test system: NCI-60 panel of human cancer cell lines; experiment: NCI-60 panel screen; format: cell-based; conditions: 10 µM
KLF5 [4] = experiment: Western blot of endogenous KLF5 protein levels in DLD-1 cells; format: cell-based, human; conditions: 24 h; for effect on endogenous KLF5 levels: DLD-1, 10 µM
In short: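 DLD-1 cells were seeded at 2 × 10⁵ per well in 1 ml medium. At 24 h after seeding they were treated with 5 or 10 µM test compound in DMSO, or with DMSO alone, for 24 h. Cells were lysed in Laemmli buffer, run on polyacrylamide gel and transferred to nitrocellulose. Blots were probed with rabbit polyclonal anti-KLF5 (residues 95–111) and mouse monoclonal anti-β-actin, and scanned films were quantified by densitometry.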

| Compound | effect on endogenous KLF5 levels in IEC-6 cells (KLF5 [1]) | effect on EGR1 (EGR1) | effect on proliferation of DLD-1 cells (DLD-1 cells) | effect on endogenous KLF5 levels (KLF5 [4]) | also measured |
| --- | --- | --- | --- | --- | --- |
| CN(C(=O)COC(=O)/C=C/c1cccc([N+](=O)[O-])c1)C1CCS(=O)(=O)C1 (stereo not shown) [CID 5951923] | neither CIDs 4395011 nor 5951923 reduced endogenous KLF5 levels | downregulated EGR1 | inhibited proliferation of DLD-1 cells in a dose-dependent manner |  | inhibition of KM12 colon cancer cell line [2]: poor inhibition; inhibition of leukemia cell lines (leukemia cell lines): inhibition in a number of leukemia cell lines; potency of inhibition in NCI-60 panel [3]: potency was weak |
| C[C@@H]1O[C@@H](O[C@H]2C[C@@H](O)[C@]3(CO)[C@H]4[C@H](O)C[C@]5(C)[C@@H](C6=CC(=O)OC6)CC[C@]5(O)[C@@H]4CC[C@]3(O)C2)[C@H](O)[C@H](O)[C@H]1O [compound 439501] |  |  | inhibited proliferation of DLD-1 cells in a dose-dependent manner |  | IC50 (DLD-1 cells; read-out: IC50 for DLD-1 proliferation (cell viability), Cell-Titer Glo): 46 nM; inhibitory effect on KLF5 levels relative to the other three tested compounds (KLF5 [4]; DLD-1, 5 and 10 µM): more pronounced |
| CC1=CCCC2(C)C(CCC2(O)CN(CCc2cccs2)S(=O)(=O)c2cccs2)c2ccc(cc2C(=O)Cc2c(F)cccc2Cl)CC(O)CC1 (stereo not shown) [compound 4395011] | neither CIDs 4395011 nor 5951923 reduced endogenous KLF5 levels |  |  |  |  |
| CN(C(=O)CNC(=O)/C=C/c1cccc([N+](=O)[O-])c1)C1CCS(=O)(=O)C1 (stereo not shown) [compound 46931037] |  | downregulated EGR1 |  | similarly affect KLF5 protein levels |  |
| CN(C(=O)CNC(=O)/C=C/c1cccc(Cl)c1)C1CCS(=O)(=O)C1 (stereo not shown) [compound 46931043] |  |  |  | similarly affect KLF5 protein levels |  |
